Measured values: PubChem BioAssay
Calls of active or inactive are those of the source.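 Rule for the calls: active = current rise at least 3 SD above the untreated control mean in each of two repeat wells; inactive = the rest.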

Target: Potassium voltage-gated channel subfamily KQT member 1 (Homo sapiens) (UniProt P51787)
Assay: KCNQ1 activators by electrophysiology – IonWorks patch clamp, KCNQ1-CHO cells, orthogonal assay for KCNQ1 potentiator project, confirmation (AID 493184)
Conditions: automated patch clamp current, at 10 µM
Outline: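 assay system = KCNQ1-expressing CHO cells | medium = external bath solution at pH 7.4 | probe or stimulus = 2,000 ms depolarization, -90 to +40 mV | compound dosing = 10 µM final, single point | measured by = automated voltage clamp, amphotericin B perforated patch | measure = percent current increase versus pre-compound level | replication = duplicates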

Chain of Potassium voltage-gated channel subfamily KQT member 1 (Homo sapiens) (P51787 whole entry, looked up): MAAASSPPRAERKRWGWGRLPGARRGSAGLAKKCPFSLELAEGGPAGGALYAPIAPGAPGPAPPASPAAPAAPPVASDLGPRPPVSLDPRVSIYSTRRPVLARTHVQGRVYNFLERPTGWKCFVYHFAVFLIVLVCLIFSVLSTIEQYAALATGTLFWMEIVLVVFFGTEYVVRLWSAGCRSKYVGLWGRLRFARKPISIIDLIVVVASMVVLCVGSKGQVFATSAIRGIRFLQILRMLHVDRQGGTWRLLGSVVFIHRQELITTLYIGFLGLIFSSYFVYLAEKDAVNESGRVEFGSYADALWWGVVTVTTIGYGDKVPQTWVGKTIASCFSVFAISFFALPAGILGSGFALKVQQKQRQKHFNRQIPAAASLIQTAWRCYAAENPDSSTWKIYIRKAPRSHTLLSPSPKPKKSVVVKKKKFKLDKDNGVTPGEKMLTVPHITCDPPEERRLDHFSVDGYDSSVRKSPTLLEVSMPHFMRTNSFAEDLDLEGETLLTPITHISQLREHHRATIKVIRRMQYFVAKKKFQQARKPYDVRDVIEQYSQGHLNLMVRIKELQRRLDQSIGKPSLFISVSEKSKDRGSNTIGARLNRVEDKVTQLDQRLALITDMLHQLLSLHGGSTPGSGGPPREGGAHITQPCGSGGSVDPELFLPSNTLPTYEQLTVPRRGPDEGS

| Structure (SMILES) | outcome |
| --- | --- |
| CN(C)S(=O)(=O)N1CCC(CCCC2CCN(S(=O)(=O)N(C)C)CC2)CC1 | inactive |
| CCCCN(CC)CCCNC(=O)c1cc2cc3ccc(C)cc3nc2o1 | inactive |
| CN(CCCNC(=O)CCCOc1cc(=O)n(C)c2ccccc12)Cc1ccccc1 | inactive |
| Cc1ccc(C(=O)O)cc1N=Cc1cc(Br)cc(Br)c1O | inactive |
| CCCCCCCCCC[n+]1cccc2c3ccccc3ccc21 | inactive |
| CCCc1nc2oc3c(NCCCN(C)C)ncnc3c2c2c1CCCC2 | inactive |
| O=C(Nc1ccnn1C1CCN(Cc2cc3ccccc3[nH]2)CC1)C1CCOC1 (configuration not stated) | inactive |
